Sampled rows, rich in hits. Any-hit rate of the full collection: about 2.9%.
Insulin prom up: insulin promoter activators in MIN6 cells, imaging, high-content screening, mouse beta cells; MIN6 insulin promoter-GFP reporter; hits give high values; z-score at 5 µM; AID 1625, 2009; actives 0.3% (n = 190,000);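 active means z-score above 3 at 5 µM with at least 500 cells counted in the well; inconclusive means wells under 500 cells, flagged as cytotoxic or low count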
Wee1 stabilizer: Wee1 degradation inhibitors, primary screen, cell-based, HeLa, Wee1K328M-luciferase, luminescence. Wee1-like protein kinase (Homo sapiens), P30291. actives 1.2% (n = 220,000). AID 1321, 2008. HeLa Luc-Wee1K328M stability; 100% = proteasome inhibitor MG132 effect. reporter increase, % at 5 µM;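 active means activation above the mean of all tested compounds plus 3 SD, set per screening run, cut at about 8.8% in these data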;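 further: cells exposed to compound for 20 h before luminescence read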
Target sequence (P30291 whole entry K328M): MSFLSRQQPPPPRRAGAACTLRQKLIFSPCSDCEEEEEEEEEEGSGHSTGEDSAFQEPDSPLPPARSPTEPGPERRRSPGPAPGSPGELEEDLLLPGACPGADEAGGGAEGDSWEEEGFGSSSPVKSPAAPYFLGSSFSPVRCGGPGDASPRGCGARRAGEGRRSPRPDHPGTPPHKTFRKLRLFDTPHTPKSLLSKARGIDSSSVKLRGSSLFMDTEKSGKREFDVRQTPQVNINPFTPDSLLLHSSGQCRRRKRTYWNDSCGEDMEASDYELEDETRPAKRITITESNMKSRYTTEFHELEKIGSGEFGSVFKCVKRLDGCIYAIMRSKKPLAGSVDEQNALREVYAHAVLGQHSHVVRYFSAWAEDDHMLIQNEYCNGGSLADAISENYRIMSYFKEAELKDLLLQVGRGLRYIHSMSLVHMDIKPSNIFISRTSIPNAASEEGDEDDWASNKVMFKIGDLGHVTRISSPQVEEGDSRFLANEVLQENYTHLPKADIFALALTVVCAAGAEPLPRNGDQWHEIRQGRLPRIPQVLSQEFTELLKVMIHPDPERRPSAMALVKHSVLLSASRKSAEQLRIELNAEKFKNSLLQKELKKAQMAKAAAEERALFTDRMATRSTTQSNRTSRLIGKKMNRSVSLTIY
MT stabilize HCS: microtubule stabilizers in HeLa cells, primary screen, imaging, high-content imaging; HeLa tubulin immunostaining HCS, 24 h; share of cells brighter than vehicle mean+2SD; % tubulin-high responders, % at 10 µM; actives 0.83% (n = 200,000); AID 2205, 2009;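 active means plate Z-score above 3 for both tubulin-high and condensed-nucleus cell shares, with cell loss under 80%, at 10 µM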;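 further: anti alpha tubulin signal scored within the nucleus-defined area of each cell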
bCat nuc transl: modulators of beta-catenin nuclear translocation, primary screen, imaging, HeLa cells, immunofluorescence, high-content. actives 0.3% (n = 190,000). nuclear translocation activity, % at 5 µM. AID 1665, 2009;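 active means nuclear translocation activity above 50% at 5 µM, with a well cell count of 50 or more; inconclusive means wells under 50 cells across six images, flagged as toxic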;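 further: per-cell ratio of nuclear to cytoplasmic median beta-catenin stain intensity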
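assay system = human HeLa cells, endogenous beta-catenin | times = compound treatment 24 h, 37°C, 5% CO2 | detection = Anti-beta-catenin immunofluorescence on PFA-fixed, Triton-permeabilized cells, DAPI nuclei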
Autophagy mod: autophagy modulators in MEF cells, primary screen, imaging, high-content, MEF GFP-LC3. AID 463193, 2010. actives 0.98% (n = 190,000). calls only at 10 µM (by protocol). MEF GFP-LC3 puncta imaging; test concentration mostly 10 µM;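 active means percentage of spot-positive cells more than 3 SD above its plate mean, without a fluorescence outlier flag or 80% toxicity; inconclusive means no clear call, values can overlap the other calls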
Of the large screens only hits and unclear results are named; the others gave an inactive call; ! = repeats disagree.

COC(=O)Cc1c(C)nc2nc(NCc3ccccc3OC)[nH]n2c1=O	Insulin prom up 4.3
CC1=C([N+](=O)[O-])C(c2cccc(Br)c2)C2=C(N1)c1ccccc1C2=O (stereo not given)	Insulin prom up inconclusive, MT stabilize HCS 11
CCN(c1ccc(NC(=O)c2ccc(Cl)nc2)cc1)C(C)C	MT stabilize HCS 23
CC(CN1C(C)CCCC1C)OC(=O)c1ccccc1Cl (stereo not given)	none
CCNc1nc(NCC)n2c(SC(C(=O)Nc3cc(Cl)cc(Cl)c3)c3ccccc3)nnc2n1 (stereo not given)	none
CCc1ccc(NC(=O)CCn2cccc2)cc1	none (no result: bCat nuc transl)
Cc1ccc2c(c1)c1c(n2CC(O)CNC2CCCCC2)CCCC1 (stereo not given)	MT stabilize HCS 36.2
O=C(c1ccc(COc2ccccc2Cl)o1)N1CCN(Cc2ccc3c(c2)OCO3)CC1	Autophagy mod active!
Oc1cccc2ccc(/C=C/c3cccs3)nc12	Autophagy mod active (no result: bCat nuc transl)
Cc1cccc(NC(=O)CN(c2ccc(C(C)C)cc2)S(=O)(=O)c2c(C)nn(C)c2C)n1	none (no result: bCat nuc transl)
CCCCNC(=O)/C(C#N)=c1\s/c(=C\c2ccccc2OC(F)F)c(=O)n1CCCOC	Insulin prom up 4.53, Autophagy mod active
CCNc1nc2ccccc2[nH]1	Wee1 stabilizer 9.8
C=CCN1C(=O)C(CC(=O)Nc2ccc(OCCC)cc2)N(CCCN2CCN(Cc3ccccc3)CC2)C1=S (stereo not given)	none (no result: bCat nuc transl)
CC(=O)c1csc(CS(=O)(=O)c2ccccn2)n1	none (no result: Insulin prom up, MT stabilize HCS, Autophagy mod)
O=C(O)CCCC(=O)N1N=C(c2ccccc2)CC1c1ccc2nccnc2c1 (stereo not given)	none
Nc1ccc(C(=O)Nc2nc3ccccc3s2)cc1	Wee1 stabilizer 8.9 (no result: Autophagy mod)
CC1CCN(S(=O)(=O)c2ccc3c(c2)c(=O)c(C(=O)N2CCCCC2)cn3C)CC1	Insulin prom up 4.9
CO/N=C/C(=N\Nc1ccc(OC)cc1)C(=O)c1ccc(OC)cc1	MT stabilize HCS 53 (no result: bCat nuc transl)
CC(C)(C)c1nc2ccccc2c2nnc(SCC(=O)Nc3nccs3)n12	MT stabilize HCS 42
O=C1/C(=C\c2ccc3ccccc3c2)CCCc2ccccc21	MT stabilize HCS 30, bCat nuc transl 50
C=CCOc1ccc(C2C(C#N)=C(N)N(Nc3ccccc3)C3=C2C(=O)CC(C)(C)C3)cc1OC (stereo not given)	MT stabilize HCS 32
CCOC(=O)c1ccc(NC(=O)c2cc(F)c(F)cc2Cl)cc1	none
Cc1ccc(CC(=O)NC(C)CCc2ccccc2)cc1 (stereo not given)	none
COc1cc(/C=C2\SC(=S)N(N3CCOCC3)C2=O)ccc1O	Wee1 stabilizer 9.0 (no result: MT stabilize HCS, Autophagy mod)
O=C(CSc1ccc(F)cc1)Nc1ccc(C2SCCS2)cc1	Wee1 stabilizer 9.5 (no result: MT stabilize HCS, Autophagy mod)
O=C(Cc1ccccc1)N1CCc2ccccc21	none (no result: Insulin prom up)
OCCNc1nc(SCc2ccccc2)nc2sc3c(c12)CCC3	none
Cc1ccc(C(=O)Nc2ncc(Cc3ccc(SC(F)F)cc3)s2)cc1	bCat nuc transl 135
NC(=O)CSc1nnc(-c2ccccn2)n1Cc1ccco1	none (no result: MT stabilize HCS, Autophagy mod)
CCOc1ccc(/C=C2/SC(=S)N(C(C(=O)O)c3ccccc3)C2=O)cc1OCC (stereo not given)	Wee1 stabilizer 17
CC/C(C)=N/Nc1nc2c(c(=O)[nH]c(=O)n2C)n1CCc1ccccc1	none
COc1cccc(C(=O)NC(=S)Nc2ccc(N(C)C)cc2)c1	none
CCN1CC=C2C(C1)C(c1ccc(Cl)s1)C(C#N)=C(N)C2(C#N)C#N (stereo not given)	Autophagy mod active (no result: Insulin prom up)
CC(=O)NC(C)C(=O)OCC(=O)c1ccc(-c2ccccc2)cc1 (stereo not given)	Autophagy mod active
N=C1C(c2nc3ccccc3s2)=C(O)CN1c1ccccc1	MT stabilize HCS 28
COCCCNC(=O)c1cccs1	none
CCCn1c(NCc2ccccc2NS(=O)(=O)c2ccc(C)cc2)nc2ccccc21	MT stabilize HCS 21.2
CN1/C(=C\C=C2/SC(=S)N(CC(=O)O)C2=O)C(C)(C)c2ccccc21	none
O=C(COc1ccc(/C=N/NC(=O)c2ccccc2)cc1)Nc1ccc([N+](=O)[O-])cc1	none (no result: Insulin prom up, bCat nuc transl)
CC(C)CCN(C(=O)COc1ccc(C#N)cc1)c1c(N)n(Cc2ccccc2)c(=O)[nH]c1=O	none
CC(NC(=O)C(=O)NCCC1=CCCCC1)c1ccccc1 (stereo not given)	Wee1 stabilizer 8.8
CCn1c(SCc2nc3ccccc3c(=O)[nH]2)nnc1C(C)NC(=O)c1ccccc1 (stereo not given)	none
CCC(=NCCc1c(C)[nH]c2ccccc12)C1=C(O)CC(c2ccccc2)CC1=O (stereo not given)	MT stabilize HCS 15, bCat nuc transl 80
O=C(CCn1c(=S)[nH]c2ccccc2c1=O)NCCSCc1ccccc1	none
Cc1ccccc1NN=Nc1nc2c([nH]1)c(=O)n(C)c(=O)n2C	Wee1 stabilizer 12.0 (no result: Insulin prom up)
C/C(Cn1nnc2ccccc21)=N\NC(=O)c1cccc(Br)c1	none
CC(C)(C)OC(=O)CNC(=O)c1nc[nH]c1C(=O)NCC(=O)OC(C)(C)C	none (no result: Wee1 stabilizer, MT stabilize HCS, Autophagy mod)
OCC1(CCOc2ccccc2)CCN(Cc2nc3ccc(F)cc3[nH]2)CC1	none (no result: Insulin prom up)
O=c1c2cc(Cl)ccc2[nH]c(=S)n1Cc1cccs1	none
COc1cc(C(=O)OCC(=O)NCCN2C(=O)CSC2=O)ccc1OCc1c(C)noc1C	none
N=c1c2c(-c3ccccc3)c(-c3ccccc3)n(Cc3ccco3)c2ncn1CCO	Insulin prom up inconclusive
COc1ccccc1Nc1ccc(C(=O)NCc2cccs2)cn1	none
Cc1ccc(-n2c(-c3ccccc3)c[n+]3c2CCc2ccccc2-3)c(C)c1	Insulin prom up inconclusive
CCOC(=O)COc1cc(-n2c(=S)[nH]c3cc(OC)c(OC)cc3c2=O)c(Cl)cc1Cl	MT stabilize HCS 9.2
CCOC(=O)C1=C(c2ccccc2)NC(SCC(=O)Nc2cccc(C)c2)=C(C#N)C1c1ccco1 (stereo not given)	Autophagy mod active
COc1ccc2nc(C)c(C(=O)OCCN(C)C)cc2c1	none (no result: Wee1 stabilizer, MT stabilize HCS, Autophagy mod)
COc1ccc(OC)c(Nc2nc(NCc3ccco3)nc(N)c2[N+](=O)[O-])c1	Wee1 stabilizer 8.9 (no result: Insulin prom up, MT stabilize HCS, Autophagy mod)
CC(C)CCSc1nc2[nH]ncc2c(=O)[nH]1	none
Cc1ccc(NC(=O)CCn2cccc2)cc1Cl	Insulin prom up 3.2
COc1ccc(CNC(=O)c2ccc(=O)oc2)cc1OC	Wee1 stabilizer 9.4
O=C(Nc1nnc(-c2ccccc2)o1)Nc1ccccc1Cl	Insulin prom up 3.77
CCn1c(SCC(=O)NCc2ccccc2)nc2c(c1=O)SC(C)C2 (stereo not given)	none
COc1cc(/C=C\C(=O)NCc2ccc3c(c2)cc(C)n3C)cc(OC)c1OC	Wee1 stabilizer 15
Cc1ccsc1/C=C/c1ccc2cccc(O)c2n1	none (no result: bCat nuc transl)
Cc1ccc(-c2oc3ccccc3c(=O)c2O)cc1	Autophagy mod active
CCOc1ccc(NC(=O)/C=C/c2ccc(OC)cc2)c([N+](=O)[O-])c1	Autophagy mod active (no result: bCat nuc transl)
COc1ccc(/C=C/C(=O)c2ccc(NC(=O)c3cccs3)cc2)cc1OC	Wee1 stabilizer 9.2
NCCCC[C@H]1CNC(=S)N1CCc1cccc(F)c1	none
Cc1nonc1NC(=O)CSc1nc2c(C)cccc2cc1C#N	Autophagy mod active (no result: Insulin prom up)
Cc1ccc(/C=N/NC(=O)CSc2nc3ccccc3c(=O)n2-c2ccccc2)s1	none
C=CCn1c(SCc2ccc(C(=O)Nc3ccccc3)cc2)nnc1-c1ccccc1	none

From PubChem
